Source: PubChem BioAssay AID602401 (Sanford-Burnham Center for Chemical Genomics, 2012)
Activity calls are given as the source filed them.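 The calls were made as follows: active = IC50 below 100 µM in the TR-FRET assay, unless also active in the caspase-3 counter assay; inactive = the rest, including compounds also active in caspase-3.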

Target: Caspase-3 (Homo sapiens) (UniProt P42574)
Test: caspase-3 inhibition by analogues, SAR follow-up, counter-screen for UBC13 polyubiquitin inhibitor project, biochemical, Caspase-Glo luminescence, set 4 (AID 602401)
Settings: recombinant caspase-3, Caspase-Glo luminescence, 60 min
Method in brief: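 system = Caspase-3 enzyme | input = Caspase-3 2X solution, 0.046 nM | buffer or medium = Hepes pH 7.8 with DTT, EDTA, Tween, BSA | also added = Caspase-Glo substrate added as 2X working solution at 0.75X | timing = 60 min reaction, room temperature | signal = luminescence from Caspase-Glo substrate cleavage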

Caspase-3 (Homo sapiens), sequence (P42574 whole entry, looked up): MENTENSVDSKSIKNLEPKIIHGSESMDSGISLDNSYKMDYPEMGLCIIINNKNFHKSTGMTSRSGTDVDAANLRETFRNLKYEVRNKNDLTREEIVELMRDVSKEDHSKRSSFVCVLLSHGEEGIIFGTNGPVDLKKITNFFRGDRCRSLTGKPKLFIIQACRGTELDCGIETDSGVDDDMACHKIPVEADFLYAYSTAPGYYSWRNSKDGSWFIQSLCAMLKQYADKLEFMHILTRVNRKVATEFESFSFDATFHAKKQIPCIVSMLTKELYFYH

Row | Structure (SMILES) | IC50
1 | O=C(NCC1CCN(Cc2cccc(Cl)c2)CC1)C1CCCN(c2ncnc3c2nc2n3CCCC2)C1 (stereo unspecified) | > 100 µM (inactive)
2 | O=C(NCC1CCN(Cc2cccc(Cl)c2)CC1)[C@H]1CCCN(c2ncnc3c2nc2n3CCCCC2)C1 | > 100 µM (inactive)
3 | O=C(C1CCN(c2ncnc3c2nc2n3CCCCC2)CC1)N1CCN(c2ccc(F)cc2)CC1 | > 100 µM (inactive)
4 | O=C(C1CCN(c2ncnc3c2nc2n3CCCCC2)CC1)N1CCN(c2ccccc2)CC1 | > 100 µM (inactive)
5 | O=C(NCC1CCN(Cc2ccccc2Cl)CC1)C1CCCN(c2ncnc3c2nc2n3CCCCC2)C1 (stereo unspecified) | > 100 µM (inactive)
6 | O=C(NCC1CCN(Cc2cccc(Cl)c2)CC1)[C@H]1CCCN(c2ncnc3c2nc2n3CCCC2)C1 | > 100 µM (inactive)
7 | CC1CC(C)CN(C(=O)C2CCN(c3ncnc4c3nc3n4CCCCC3)CC2)C1 (stereo unspecified) | > 100 µM (inactive)
8 | CN(CCNC(=O)C1CCN(c2ncnc3c2nc2n3CCCCC2)CC1)Cc1ccccc1 | > 100 µM (inactive)
9 | O=C(Nc1ccc(CN2CCCCC2)cc1)C1CCN(c2ncnc3c2nc2n3CCCCC2)CC1 | > 100 µM (inactive)
10 | Cc1cccc(N2CCN(CCCNC(=O)C3CCCN(c4ncnc5c4nc4n5CCCCC4)C3)CC2C)c1 (stereo unspecified) | > 100 µM (inactive)
11 | CCCN1CCN(C(=O)C2CCN(c3ncnc4c3nc3n4CCCCC3)CC2)CC1 | > 100 µM (inactive)
12 | O=C(NCC1CCN(Cc2ccc(Cl)c(Cl)c2)CC1)C1CCCN(c2ncnc3c2nc2n3CCCC2)C1 (stereo unspecified) | > 100 µM (inactive)
13 | O=C(NCCCN1CCN(c2ccc(F)cc2)CC1)C1CCCN(c2ncnc3c2nc2n3CCCCC2)C1 (stereo unspecified) | > 100 µM (inactive)
14 | COc1ccccc1N1CCN(CCCNC(=O)C2CCCN(c3ncnc4c3nc3n4CCCCC3)C2)CC1 (stereo unspecified) | > 100 µM (inactive)
15 | Cc1ccc(C)c(CN2CCC(CNC(=O)C3CCCN(c4ncnc5c4nc4n5CCCCC4)C3)CC2)c1 (stereo unspecified) | > 100 µM (inactive)
16 | O=C(NCC1CCN(Cc2ccc(Cl)c(Cl)c2)CC1)C1CCCN(c2ncnc3c2nc2n3CCCCC2)C1 (stereo unspecified) | > 100 µM (inactive)
17 | Cc1ccc(C)c(N2CCN(CCCNC(=O)C3CCCN(c4ncnc5c4nc4n5CCCCC4)C3)CC2)c1 (stereo unspecified) | > 100 µM (inactive)
18 | Cc1ccccc1CN1CCC(CNC(=O)C2CCCN(c3ncnc4c3nc3n4CCCCC3)C2)CC1 (stereo unspecified) | > 100 µM (inactive)
19 | Cc1cc(C)cc(NC(=O)C2CCCN(c3ncnc4c3nc3n4CCCCC3)C2)c1 (stereo unspecified) | > 100 µM (inactive)
20 | Cc1ccc(NC(=O)C2CCCN(c3ncnc4c3nc3n4CCCC3)C2)cc1C (stereo unspecified) | > 100 µM (inactive)
21 | O=C(C1CCN(c2ncnc3c2nc2n3CCCCC2)CC1)N1CCOCC1 | > 100 µM (inactive)
22 | O=C(C1CCN(c2ncnc3c2nc2n3CCCCC2)CC1)N1CCN(Cc2ccccc2)CC1 | > 100 µM (inactive)
23 | CCC1CCCCN1CCCNC(=O)C1CCN(c2ncnc3c2nc2n3CCCCC2)CC1 (stereo unspecified) | > 100 µM (inactive)
24 | O=C(NCC1CCN(Cc2ccc(Cl)cc2)CC1)C1CCCN(c2ncnc3c2nc2n3CCCCC2)C1 (stereo unspecified) | > 100 µM (inactive)
25 | O=C(NCc1ccc(Cl)c(Cl)c1)C1CCCN(c2ncnc3c2nc2n3CCCCC2)C1 (stereo unspecified) | > 100 µM (inactive)
26 | Cc1ccc(NC(=O)C2CCCN(c3ncnc4c3nc3n4CCCC3)C2)cc1F (stereo unspecified) | > 100 µM (inactive)
27 | Cc1cccc(NC(=O)C2CCCN(c3ncnc4c3nc3n4CCCC3)C2)c1 (stereo unspecified) | > 100 µM (inactive)

Row | Structure (SMILES) | IC50
28 | Cc1ccc(NC(=O)C2CCCN(c3ncnc4c3nc3n4CCCC3)C2)cc1Br (stereo unspecified) | > 100 µM (inactive)
29 | O=C(NCc1cccc(Cl)c1)C1CCN(c2ncnc3c2nc2n3CCCC2)CC1 | 63.4 µM
30 | O=C(NCc1cccc(Cl)c1)C1CCCN(c2ncnc3c2nc2n3CCCC2)C1 (stereo unspecified) | > 100 µM (inactive)
31 | O=C(C1CCN(c2ncnc3c2nc2n3CCCCC2)CC1)N1CCC(Cc2ccccc2)CC1 | > 100 µM (inactive)
32 | O=C(NCc1ccc(Cl)c(Cl)c1)C1CCN(c2ncnc3c2nc2n3CCCCC2)CC1 | > 100 µM (inactive)
33 | O=C(C1CCN(c2ncnc3c2nc2n3CCCCC2)CC1)N1CCN(c2ccccn2)CC1 | > 100 µM (inactive)
34 | O=C(NCC1CCN(Cc2ccccc2Cl)CC1)C1CCCN(c2ncnc3c2nc2n3CCCC2)C1 (stereo unspecified) | > 100 µM (inactive)
35 | Cc1cc(C)cc(NC(=O)C2CCCN(c3ncnc4c3nc3n4CCCC3)C2)c1 (stereo unspecified) | > 100 µM (inactive)
36 | CC1CCCC(C)N1CCCNC(=O)C1CCCN(c2ncnc3c2nc2n3CCCCC2)C1 (stereo unspecified) | > 100 µM (inactive)
37 | O=C(NCc1cccc(Cl)c1)C1CCCN(c2ncnc3c2nc2n3CCCCC2)C1 (stereo unspecified) | > 100 µM (inactive)
38 | O=C(NCC1CCN(Cc2cccc(Cl)c2)CC1)[C@@H]1CCCN(c2ncnc3c2nc2n3CCCC2)C1 | > 100 µM (inactive)
39 | Cc1cccc(NC(=O)C2CCCN(c3ncnc4c3nc3n4CCCCC3)C2)c1 (stereo unspecified) | > 100 µM (inactive)
40 | O=C(NCC1CCN(Cc2ccccc2F)CC1)C1CCCN(c2ncnc3c2nc2n3CCCCC2)C1 (stereo unspecified) | > 100 µM (inactive)
41 | O=C(NCC1CCN(Cc2cccc(Cl)c2)CC1)C1CCCN(c2ncnc3c2nc2n3CCCCC2)C1 (stereo unspecified) | > 100 µM (inactive)
42 | O=C(C1CCN(c2ncnc3c2nc2n3CCCCC2)CC1)N1CCN(c2ncccn2)CC1 | > 100 µM (inactive)
43 | CC1CCCCN1C(=O)C1CCN(c2ncnc3c2nc2n3CCCCC2)CC1 (stereo unspecified) | > 100 µM (inactive)
44 | O=C(c1ccco1)N1CCN(C(=O)C2CCN(c3ncnc4c3nc3n4CCCCC3)CC2)CC1 | > 100 µM (inactive)
45 | O=C(NCC1CCN(Cc2ccc(Cl)cc2)CC1)C1CCCN(c2ncnc3c2nc2n3CCCC2)C1 (stereo unspecified) | > 100 µM (inactive)
46 | O=C(NCc1ccc(Cl)c(Cl)c1)C1CCCN(c2ncnc3c2nc2n3CCCC2)C1 (stereo unspecified) | > 100 µM (inactive)
47 | O=C(NCCCN1CCN(c2ccccc2)CC1)C1CCCN(c2ncnc3c2nc2n3CCCCC2)C1 (stereo unspecified) | > 100 µM (inactive)
48 | O=C(NCCCN1CCCCC1)C1CCN(c2ncnc3c2nc2n3CCCCC2)CC1 | > 100 µM (inactive)
49 | Cc1ccc(NC(=O)C2CCCN(c3ncnc4c3nc3n4CCCCC3)C2)cc1F (stereo unspecified) | > 100 µM (inactive)
50 | O=C(NCC1CCN(Cc2ccc(F)cc2)CC1)C1CCCN(c2ncnc3c2nc2n3CCCCC2)C1 (stereo unspecified) | > 100 µM (inactive)
51 | Cc1ccc(NC(=O)C2CCCN(c3ncnc4c3nc3n4CCCCC3)C2)cc1Br (stereo unspecified) | > 100 µM (inactive)
52 | O=C(NCc1ccc(Cl)c(Cl)c1)C1CCN(c2ncnc3c2nc2n3CCCC2)CC1 | > 100 µM (inactive)
53 | O=C(NCC1CCN(Cc2cccc(Cl)c2)CC1)[C@@H]1CCCN(c2ncnc3c2nc2n3CCCCC2)C1 | > 100 µM (inactive)

Now from value to molecule:

Row | IC50 | Structure (SMILES)
54 | > 100 µM (inactive) | Cc1c(Cl)cccc1NC(=O)C1CCN(c2ncnc3c2nc2n3CCCCC2)CC1
55 | > 100 µM (inactive) | O=C(Nc1cccc(Cl)c1)C1CCN(c2ncnc3c2nc2n3CCCCC2)CC1
56 | > 100 µM (inactive) | COc1ccc(Cl)cc1NC(=O)C1CCN(c2ncnc3c2nc2n3CCCCC2)CC1
57 | > 100 µM (inactive) | Cc1ccc(NC(=O)C2CCN(c3ncnc4c3nc3n4CCCCC3)CC2)cc1Br
58 | > 100 µM (inactive) | Cc1cccc(NC(=O)C2CCN(c3ncnc4c3nc3n4CCCCC3)CC2)c1
59 | > 100 µM (inactive) | Cc1cccc(NC(=O)C2CCN(c3ncnc4c3nc3n4CCCCC3)CC2)c1C
60 | > 100 µM (inactive) | Cc1cc(C)cc(NC(=O)C2CCN(c3ncnc4c3nc3n4CCCC3)CC2)c1
61 | > 100 µM (inactive) | Cc1ccc(NC(=O)C2CCN(c3ncnc4c3nc3n4CCCCC3)CC2)cc1Cl
62 | 69 µM | Cc1cccc(NC(=O)C2CCN(c3ncnc4c3nc3n4CCCC3)CC2)c1
63 | > 100 µM (inactive) | Cc1ccc(NC(=O)C2CCN(c3ncnc4c3nc3n4CCCCC3)CC2)cc1F
64 | > 100 µM (inactive) | O=C(Nc1ccc(F)c(Cl)c1)C1CCN(c2ncnc3c2nc2n3CCCCC2)CC1
65 | > 100 µM (inactive) | Cc1ccc(NC(=O)C2CCN(c3ncnc4c3nc3n4CCCCC3)CC2)cc1C
66 | > 100 µM (inactive) | COc1cc(OC)c(NC(=O)C2CCN(c3ncnc4c3nc3n4CCCCC3)CC2)cc1Cl
67 | > 100 µM (inactive) | Cc1ccc(NC(=O)C2CCN(c3ncnc4c3nc3n4CCCC3)CC2)cc1Br
68 | > 100 µM (inactive) | Cc1ccc(NC(=O)C2CCN(c3ncnc4c3nc3n4CCCCC3)CC2)c(Cl)c1
69 | > 100 µM (inactive) | Cc1ccc(NC(=O)C2CCN(c3ncnc4c3nc3n4CCCC3)CC2)cc1C
70 | > 100 µM (inactive) | O=C(Nc1cc(F)ccc1F)C1CCN(c2ncnc3c2nc2n3CCCCC2)CC1
71 | > 100 µM (inactive) | Cc1cc(C)cc(NC(=O)C2CCN(c3ncnc4c3nc3n4CCCCC3)CC2)c1
72 | > 100 µM (inactive) | Cc1ccc(NC(=O)C2CCN(c3ncnc4c3nc3n4CCCC3)CC2)cc1F
73 | > 100 µM (inactive) | COc1ccc(NC(=O)C2CCN(c3ncnc4c3nc3n4CCCCC3)CC2)cc1Cl
74 | > 100 µM (inactive) | Cc1cc(Cl)ccc1NC(=O)C1CCN(c2ncnc3c2nc2n3CCCCC2)CC1
75 | > 100 µM (inactive) | COc1cc(Cl)c(C)cc1NC(=O)C1CCN(c2ncnc3c2nc2n3CCCCC2)CC1
76 | > 100 µM (inactive) | O=C(NCc1cccc(Cl)c1)C1CCN(c2ncnc3c2nc2n3CCCCC2)CC1
